Key:
primary mouse microglia [1] = assay: Flow cytometric assay of microglial viability; type: cell-based; settings: 1 μM inhibitor, with or without 1 ng/ml IFNγ, 24 hr; Figure S2
primary mouse microglia [2] = assay: qRT-PCR of homeostatic and DAM genes in primary microglia; type: cell-based; settings: dose ranges between 4 and 50 nM, IFNγ-stimulated conditions; Figure S6
How it was run: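 Mouse brain microglia were purified by CD11b+ MACS selection, plated on poly-L-lysine and cultured at 37°C. After 24 hr, half the medium was replaced and the ERK1/2 inhibitor added. Cells were preincubated 1 hr, then stimulated with 1 ng/ml IFNγ for 24 hr, matching the NanoString culture conditions. RNA was isolated and checked for concentration and purity by spectrophotometry before qRT-PCR.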

primary mouse microglia [3] = assay: Microglia-neuron coculture assay of neuronal phagocytosis; type: cell-based; settings: 1 μM inhibitor, without IFNγ treatment; 24 hr coculture; Figure 5e
ERK1 = settings: read-out: IC50 for ERK1; ref Morris et al., 2013; cited from earlier work
ERK2 = settings: read-out: IC50 for ERK2; ref Morris et al., 2013; cited from earlier work

## O=C(Nc1ccc2[nH]nc(-c3ccncc3)c2c1)[C@@H]1CCN(CC(=O)N2CCN(c3ccc(-c4ncccn4)cc3)CC2)C1 [SCH772984]
Primary mouse microglia [1]
  cell health and viability of microglia: minimally impacted cell health and viability
Primary mouse microglia [2]
  gene expression of Ptgs2 (pro-inflammatory DAM gene): inhibited gene expression of Ptgs2
Primary mouse microglia [3]
  microglial phagocytosis of N2a cells: significantly reduced microglial phagocytosis of N2a cells
ERK1
  IC50: 4 nM
ERK2
  IC50: 1 nM
